From ChEMBL document CHEMBL1124186, “Synthesis and evaluation of tylosin-related macrolides modified at the aldehyde function: a new series of orally effective antibiotics” (1988)
Values after ≈ are worked out from the molar mass of the structure shown.

Legend:
Haemophilus influenzae = experiment: In vitro antimicrobial activity against Haemophilus influenzae.; assay type: functional
Mus musculus [1] = experiment: Peripheral plasma levels in mice after oral administration of 50 mg/kg dose for 2 hr; assay type: functional, organism-based; design: dose 50 mg/kg
Method in brief: (§1)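 Mice were given the compound orally and sampled for peripheral plasma at each time point. Plasma was assayed microbiologically against Micrococcus luteus seeded in Antibiotic Medium 1. Inhibition zone sizes were read, and concentrations were calculated from each compound's own standard curve. Each value is the mean of five mice per time point.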

Mus musculus [2] = experiment: Peripheral plasma levels in mice after oral administration of 50 mg/kg dose for 4 hr; assay type: functional, organism-based; design: dose 50 mg/kg; method in brief: as §1
Mus musculus [3] = experiment: Peripheral plasma levels in mice after oral administration of 50 mg/kg dose for 0.25 hr; assay type: functional, organism-based; design: dose 50 mg/kg; method in brief: as §1
Mus musculus [4] = experiment: Peripheral plasma levels in mice after oral administration of 50 mg/kg dose for 1 hr; assay type: functional, organism-based; design: dose 50 mg/kg; method in brief: as §1
Rattus norvegicus [5] = experiment: Peripheral plasma levels in rats after oral administration of 100 mg/kg dose for 0.25 hr; assay type: functional, organism-based; design: dose 100 mg/kg
Method in brief: (§2)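 Rats received 100 mg/kg orally and were sampled for peripheral plasma. Concentrations were measured by Micrococcus luteus agar-diffusion microbiological assay in Antibiotic Medium 1, with zone sizes converted using the standard curve for the appropriate compound. Each value is the average of three rats per time point.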

Rattus norvegicus [6] = experiment: Peripheral plasma levels in rats after oral administration of 100 mg/kg dose for 0.5 hr; assay type: functional, organism-based; design: dose 100 mg/kg; method in brief: as §2
Rattus norvegicus [7] = experiment: Peripheral plasma levels in rats after oral administration of 100 mg/kg dose for 1 hr; assay type: functional, organism-based; design: dose 100 mg/kg; method in brief: as §2
Rattus norvegicus [8] = experiment: Peripheral plasma levels in rats after oral administration of 100 mg/kg dose for 2 hr; assay type: functional, organism-based; design: dose 100 mg/kg; method in brief: as §2
Rattus norvegicus [9] = experiment: Peripheral plasma levels in rats after oral administration of 100 mg/kg dose for 4 hr; assay type: functional, organism-based; design: dose 100 mg/kg; method in brief: as §2
Staphylococcus aureus [10] = experiment: In vitro antimicrobial activity against Staphylococcus aureus X1; assay type: functional
Streptococcus pyogenes [11] = experiment: In vivo effective dose against experimental infections in rodent caused by Streptococcus pyogenes C203 when administered sc; assay type: functional
Streptococcus pneumoniae [12] = experiment: In vitro antimicrobial activity against Streptococcus pneumoniae; assay type: functional
[13] = tested on: Staphylococcus epidermidis; experiment: In vitro antimicrobial activity against Staphylococcus epidermidis EPI1; assay type: functional
Enterococcus faecium = experiment: In vitro antimicrobial activity against Streptococcus faecium X66; assay type: functional, streptococcus fae-cium
Streptococcus pyogenes [14] = experiment: In vitro antimicrobial activity against Streptococcus pyogenes C203; assay type: functional
Mus musculus [15] = experiment: Peripheral plasma levels in mice after oral administration of 50 mg/kg dose for 0.5 hr; assay type: functional, organism-based; design: dose 50 mg/kg; method in brief: as §1
Streptococcus pyogenes [16] = experiment: In vivo effective dose against experimental infections in rodent caused by Streptococcus pyogenes C203 when administered orally; assay type: functional; settings: po
Streptococcus pneumoniae [17] = experiment: In vivo effective dose against experimental infections in mice Streptococcus pneumoniae park when administered orally; assay type: functional; settings: po
Streptococcus pneumoniae [18] = experiment: In vivo effective dose against experimental infections in mice Streptococcus pneumoniae park when administered sc; assay type: functional
Mus musculus [19] = experiment: Peripheral plasma levels in mice after oral administration of 100 mg/kg dose for 0.5 hr; assay type: functional, organism-based; design: dose 100 mg/kg; method in brief: as §1
Mus musculus [20] = experiment: Peripheral plasma levels in mice after oral administration of 100 mg/kg dose for 1 hr; assay type: functional, organism-based; design: dose 100 mg/kg; method in brief: as §1
Mus musculus [21] = experiment: Peripheral plasma levels in mice after oral administration of 100 mg/kg dose for 2 hr; assay type: functional, organism-based; design: dose 100 mg/kg; method in brief: as §1
Streptococcus pneumoniae [22] = experiment: In vivo effective dose against experimental infections in mice Strep. pneumoniae park when administered sc; assay type: functional
Streptococcus pneumoniae [23] = experiment: In vivo effective dose against experimental infections in mice Strep. pneumoniae park when administered orally; assay type: functional; settings: po
Staphylococcus aureus [24] = experiment: In vivo effective dose against experimental infections in mice Staphylococcus aureus X1 when administered orally; assay type: functional; settings: po
Staphylococcus aureus [25] = experiment: In vivo effective dose against experimental infections in mice Staphylococcus aureus X1 when administered sc; assay type: functional
Streptococcus pyogenes [26] = experiment: Activity against Streptococcus pyogenes C203 when administered orally; assay type: functional; settings: po
Method in brief: (§3)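 Mouse protection test: infected mice were dosed twice, at 1 and 5 h postinfection, either subcutaneously or orally. […] The result is expressed as ED50 in mg/kg × 2.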

Streptococcus pyogenes [27] = experiment: Activity against Streptococcus pyogenes C203 when administered sc; assay type: functional; method in brief: as §3
Streptococcus pyogenes [28] = experiment: Antimicrobial activity against Streptococcus pyogenes C203; assay type: functional

MIC (Haemophilus influenzae) [mg/L] | MIC (Staphylococcus aureus [10]) [mg/L] | MIC (Streptococcus pneumoniae [12]) [mg/L] | MIC [13] [mg/L] | MIC (Enterococcus faecium) [mg/L] | MIC (Streptococcus pyogenes [14]) [mg/L] | SMILES | Concentration (Rattus norvegicus [5]) [µg/mL] | Concentration (Rattus norvegicus [6]) [µg/mL] | Concentration (Rattus norvegicus [7]) [µg/mL] | Concentration (Rattus norvegicus [8]) [µg/mL] | Concentration (Rattus norvegicus [9]) [µg/mL] | ED50 (Streptococcus pyogenes [11]) [mg/kg] | ED50 (Streptococcus pyogenes [16]) [mg/kg] | further results
16 (≈ 20.6 µM) | 0.25 (≈ 0.322 µM) | 2 (≈ 2.58 µM) | 0.12 (≈ 0.155 µM) | 8 (≈ 10.3 µM) | 0.25 (≈ 0.322 µM) | CC[C@H]1OC(=O)C[C@@H](O)[C@H](C)[C@@H](O[C@@H]2O[C@H](C)[C@@H](O)[C@H](N(C)C)[C@H]2O)[C@@H](CCF)C[C@@H](C)C(=O)/C=C/C(C)=C/[C@@H]1CO[C@@H]1O[C@H](C)[C@@H](O)[C@@H](OC)[C@H]1OC | 0.3 | 0.5 | 0.1 | 1.9 | 1.5 | 5 | 8 | Concentration (Mus musculus [1]): 0.4 µg/mL; Concentration (Mus musculus [2]): 0.1 µg/mL; Concentration (Mus musculus [3]): < 0.1 µg/mL; Concentration (Mus musculus [4]): 0.2 µg/mL; Concentration (Mus musculus [15]): < 0.1 µg/mL
16 (≈ 17 µM) | 0.5 (≈ 0.531 µM) | 0.25 (≈ 0.265 µM) | 0.5 (≈ 0.531 µM) | 0.5 (≈ 0.531 µM) | 0.25 (≈ 0.265 µM) | CC[C@H]1OC(=O)C[C@@H](O)[C@H](C)[C@@H](O[C@@H]2O[C@H](C)[C@@H](O)[C@H](N(C)C)[C@H]2O)[C@@H](CCOc2cccc(Oc3ccccc3)c2)C[C@@H](C)C(=O)/C=C/C(C)=C/[C@@H]1CO[C@@H]1O[C@H](C)[C@@H](O)[C@@H](OC)[C@H]1OC |  |  |  |  |  | > 10 | 35 | ED50 (Streptococcus pneumoniae [17]): 46 mg/kg; ED50 (Streptococcus pneumoniae [18]): > 20 mg/kg
8 (≈ 9.2 µM) | 0.5 (≈ 0.575 µM) | 0.25 (≈ 0.288 µM) | 0.5 (≈ 0.575 µM) | 4 (≈ 4.6 µM) | 0.25 (≈ 0.288 µM) | CC[C@H]1OC(=O)C[C@@H](O)[C@H](C)[C@@H](O[C@@H]2O[C@H](C)[C@@H](O)[C@H](N(C)C)[C@H]2O)[C@@H](CCN2CCCCCCC2)C[C@@H](C)C(=O)/C=C/C(C)=C/[C@@H]1CO[C@@H]1O[C@H](C)[C@@H](O)[C@@H](OC)[C@H]1OC | 0.3 | 0.4 | 0.2 | 1.1 | 0.2 | 0.9 | 20 | Concentration (Mus musculus [19]): 0.1 µg/mL; Concentration (Mus musculus [20]): 0.1 µg/mL; Concentration (Mus musculus [21]): 0.1 µg/mL; ED50 (Streptococcus pneumoniae [22]): > 20 mg/kg; ED50 (Streptococcus pneumoniae [23]): > 50 mg/kg; ED50 (Staphylococcus aureus [24]): 25 mg/kg; ED50 (Staphylococcus aureus [25]): 2 mg/kg
 |  |  |  |  |  | CC[C@H]1OC(=O)C[C@@H](O)[C@H](C)[C@@H](O[C@@H]2O[C@H](C)[C@@H](OC(C)=O)[C@H](N(C)C)[C@H]2OC(C)=O)[C@@H](CCOc2ccccc2)C[C@@H](C)C(=O)/C=C/C(C)=C/[C@@H]1CO[C@@H]1O[C@H](C)[C@@H](O)[C@@H](OC)[C@H]1OC |  |  |  |  |  |  |  | ED50 (Streptococcus pyogenes [26]): 16 mg/kg; ED50 (Streptococcus pyogenes [27]): 2.9 mg/kg; MIC (Streptococcus pyogenes [28]): 0.5 mg/L (≈ 0.535 µM)
